Assay [1] deals with Adenosylhomocysteinase (Homo sapiens) (UniProt P23526). Briefly: Inactivation of human recombinant S-adenosyl-L-homocysteine hydrolase NAD+ form expressed in Escherichia coli JM109 at 100 uM. The method in brief: (§1)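 Enzyme (1 μM), fully reconstituted with NAD+, incubated with 100 μM ribavirin and 50 μM NAD+ in phosphate pH 7.2 at 37 °C; remaining hydrolytic activity (AdoHcy → Ado + Hcy, ADA-coupled, DTNB read at 412 nm, 22 °C) sampled over time; first-order inactivation rate constant.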

In assay [2] the test system is Trypanosoma cruzi. The assay can be described thus: Inactivation of Trypanosoma cruzi recombinant S-adenosyl-L-homocysteine hydrolase NAD+ form expressed in Escherichia coli JM109 assessed as increase in fluorescence at 200 uM. The method in brief:
(§2)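 NAD+-reconstituted enzyme (10 μM) incubated with 200 μM ribavirin plus 100 μM NAD+ in 50 mM phosphate pH 7.2, 1 mM EDTA at 37 °C; rise in NADH fluorescence (ex 340/em 450 nm) followed over time and fit to first-order relationship.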

In assay [3] the test system is Trypanosoma cruzi. Briefly: Inactivation of Trypanosoma cruzi recombinant S-adenosyl-L-homocysteine hydrolase NAD+ form expressed in Escherichia coli JM109 at 100 uM. The method in brief: as §1
Assay [4] deals with Adenosylhomocysteinase (Homo sapiens) (UniProt P23526). The assay can be described thus: Inactivation of human recombinant S-adenosyl-L-homocysteine hydrolase NAD+ form expressed in Escherichia coli JM109 assessed as increase in fluorescence at 200 uM. The method in brief: as §2
Assay [5] has as its system Trypanosoma cruzi. The assay can be described thus: Binding to Trypanosoma cruzi recombinant S-adenosyl-L-homocysteine hydrolase NADH form expressed in Escherichia coli JM109. The method in brief:
(§3)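 Apo-enzyme reconstituted with 1 mM NADH (pH 8.5, 12 h, 4 °C) and gel-filtration purified; 10 μM enzyme incubated with ribavirin 0-6 mM in 50 mM phosphate pH 7.2, 1 mM EDTA, 37 °C. Quenching of bound NADH fluorescence (ex 340/em 450 nm) fit to hyperbolic saturation model to give dissociation constant KR.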

Assay [6] relates to Trypanosoma cruzi. The assay can be described thus: Ratio of kinact for Trypanosoma cruzi recombinant S-adenosyl-L-homocysteine hydrolase NAD form to KI for Trypanosoma cruzi recombinant S-adenosyl-L-homocysteine hydrolase NAD form.
For assay [7], the target named is Adenosylhomocysteinase (Homo sapiens) (UniProt P23526). Briefly: Ratio of kinact for human recombinant S-adenosyl-L-homocysteine hydrolase NAD+ form to KI for human recombinant S-adenosyl-L-homocysteine hydrolase NAD+.
Assay [8] deals with Trypanosoma cruzi. The assay can be described thus: Inactivation of Trypanosoma cruzi recombinant S-adenosyl-L-homocysteine hydrolase NADH form expressed in Escherichia coli JM109 assessed by measuring fluorescence.
In assay [9] the target is Adenosylhomocysteinase (Homo sapiens) (UniProt P23526). Briefly: Binding to human recombinant S-adenosyl-L-homocysteine hydrolase NADH form expressed in Escherichia coli JM109. The method in brief:
as §3

Sequence of Adenosylhomocysteinase (Homo sapiens) (P23526 2-432 limits assumed): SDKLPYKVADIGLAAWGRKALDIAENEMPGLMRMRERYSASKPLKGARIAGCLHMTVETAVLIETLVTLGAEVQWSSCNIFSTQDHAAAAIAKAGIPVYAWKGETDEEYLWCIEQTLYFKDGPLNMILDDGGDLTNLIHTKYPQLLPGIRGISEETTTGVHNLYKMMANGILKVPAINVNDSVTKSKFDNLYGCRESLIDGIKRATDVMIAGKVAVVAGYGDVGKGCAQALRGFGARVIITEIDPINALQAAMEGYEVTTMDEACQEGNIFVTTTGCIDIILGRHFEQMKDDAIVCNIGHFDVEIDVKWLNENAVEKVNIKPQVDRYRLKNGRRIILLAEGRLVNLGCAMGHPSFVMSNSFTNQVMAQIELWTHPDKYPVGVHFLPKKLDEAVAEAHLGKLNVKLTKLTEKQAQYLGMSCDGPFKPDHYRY

As for `NC(=O)c1ncn([C@@H]2O[C@H](CO)[C@@H](O)[C@H]2O)n1`, the results for the Activity entry (in [1]; in the assay on Trypanosoma cruzi [3]; with Trypanosoma cruzi [8]) were “Dose-dependent effect”, “Dose-dependent effect” and 3.13 10^10/M, respectively. Also, the Fluorescence intensity with Trypanosoma cruzi [2] is 227000; in assay [4], 182000. The KR in the assay with Trypanosoma cruzi [5] was 586 µM; in assay [9] it was 407 µM. In addition, the Ratio stood at 3.92 M⁻¹ s⁻¹ with Trypanosoma cruzi [6] and 0.56 M⁻¹ s⁻¹ in [7].

For `Nc1ncnc2c1ncn2[C@@H]1C=C[C@@H](O)[C@H]1O`, the Fluorescence intensity with Trypanosoma cruzi [8] is 5.4%.

(Values after ChEMBL document CHEMBL1137494, “The antiviral drug ribavirin is a selective inhibitor of S-adenosyl-L-homocysteine hydrolase from Trypanosoma cruzi” (Bioorg Med Chem, 2007).)
